The values below come from ChEMBL document CHEMBL1125104, “Long-acting dihydropyridine calcium antagonists. 5. Synthesis and structure-activity relationships for a series of 2-[[(N-substituted-heterocyclyl)ethoxy]methyl]-1,4-dihydropyridine calcium antagonists” (J Med Chem, 1990).

The species named for data set [1] is Rattus norvegicus. The data set can be described thus: Concentration required to block Ca+2-induced contraction of K+ depolarized rat aorta. The format is functional. An outline of the steps:
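Isolated rat aorta depolarized with potassium; contraction triggered by added calcium. IC50 is the concentration that inhibits the calcium-induced contraction by 50%.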

The nature of data set [2]: […] of rat aorta to […] of guinea pig. It is filed as functional.
For data set [3], the species on record is Cavia porcellus. Put plainly: Concentration required to depress contraction in the Langendorff-perfused guinea pig heart. The format is functional. Summed up: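 Langendorff-perfused guinea pig heart, in vitro. The negative inotropic effect is given as IC25, the concentration that depresses contraction by 25%.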
The subject of data set [4] is Canis familiaris. Put plainly: Coronary vasodilator activity in anesthetized dogs at the dose of 150 ug/kg (iv). The format is functional, Canis lupus familiaris.
Data set [5] in a line: Half life of the compound.

`CCO/C(O)=C1\C(COCCN2CC(=O)N=C2N)=NC(C)=C(C(=O)OC)C1c1ccccc1Cl` (stereo not given) showed a half-inhibitory concentration (IC50) in data set [1] of 20 nM. In addition, in data set [2], the Selectivity index is on record as 40. The same compound registered a pIC25 in data set [3] of 6.1.

As for `CCO/C(O)=C1\C(COCCn2cc(C(N)=O)nn2)=NC(C)=C(C(=O)OC)C1c1cccc(Cl)c1Cl` (stereo not given), it took 3.16 nM to reach half-maximal inhibition in data set [1] (IC50). Also, the Selectivity index in data set [2] came to 80. Further, the Decrease in data set [4] is recorded as 54%. Further, the half-life in data set [5] is 20 min. This compound also came in with a pIC25 in data set [3] of 6.6.

In data set [1], `CCO/C(O)=C1\C(COCCn2cnc3ccccc32)=NC(C)=C(C(=O)OC)C1c1ccccc1Cl` (stereo not given) had a half-inhibitory concentration (IC50) of 20 nM. In addition, the Selectivity index in data set [2] turned out to be 3. The compound further returned a pIC25 in data set [3] of 7.2.

The compound `CCO/C(O)=C1\C(COCCn2ccnn2)=NC(C)=C(C(=O)OC)C1c1ccccc1Cl` (stereo not given) showed an IC50 in data set [1] of 15.8 nM. In addition, in data set [2], the Selectivity index is listed as 3. The same compound yielded a pIC25 in data set [3] of 7.3.

In data set [1], `CCOC(=O)c1cn(CCOCC2=NC(C)=C(C(=O)OC)C(c3ccccc3Cl)/C2=C(\O)OCC)nn1` (stereo not given) gave an IC50 of 50.1 nM. For the same compound, the Selectivity index in data set [2] came to 2. This compound displayed a pIC25 in data set [3] of 7.

With `CCO/C(O)=C1\C(COCCn2cc(C(N)=O)nn2)=NC(C)=C(C(=O)OC)C1c1ccccc1Cl` (stereo not given), the midpoint of inhibition in data set [1], the IC50, lay at 20 nM. Also, the Selectivity index in data set [2] is given as >50. Besides, in data set [3], the pIC25 is listed as <6.

Compound `CCO/C(O)=C1\C(COCCN2CC(=O)N(C)C2=O)=NC(C)=C(C(=O)OC)C1c1cccc(Cl)c1Cl` (stereo not given) gave a Decrease in data set [4] of 50%. In data set [5], this compound showed a half-life of 10 min. Also, the pIC25 in data set [3] was found to be 7.2.

Compound `CCO/C(O)=C1\C(COCCn2ccnn2)=NC(C)=C(C(=O)OC)C1c1cccc(Cl)c1Cl` (stereo not given) gave a concentration for half-maximal inhibition (IC50) in data set [1] of 5.01 nM. In data set [2], the Selectivity index came out at 10. Moreover, the Decrease in data set [4] is recorded as 79%. In data set [5], the half-life turned out to be 30 min. In addition, the pIC25 in data set [3] was determined as 7.3.

In turn, `CCOC(=O)c1cnnn1CCOCC1=NC(C)=C(C(=O)OC)C(c2ccccc2Cl)/C1=C(\O)OCC` (stereo not given) gave a 50% inhibitory concentration (IC50) in data set [1] of 100 nM. Also, in data set [2], the Selectivity index came out at 1.3. In data set [3], this compound displayed a pIC25 of 6.9.

On to `CCO/C(O)=C1\C(COCCn2nncc2C(N)=O)=NC(C)=C(C(=O)OC)C1c1ccccc1Cl` (stereo not given), for which the IC50 in data set [1] is 100 nM. In addition, the Selectivity index in data set [2] turned out to be 5. For the same compound, in data set [3], the pIC25 was 6.3.

In the case of `CCO/C(O)=C1\C(COCCn2nncc2C(N)=O)=NC(C)=C(C(=O)OC)C1c1cccc(Cl)c1Cl` (stereo not given), half-maximal inhibition in data set [1] (IC50) required 15.8 nM. The Selectivity index in data set [2] was determined as 20. This compound gave a pIC25 in data set [3] of 6.5.

Turning to `CCOC(=O)C1=C(COCCN)NC(C)=C(C(=O)OC)C1c1ccccc1Cl` (stereo not given) [AMLODIPINE], the concentration for half-maximal inhibition (IC50) in data set [1] was 7.94 nM. Besides, the Selectivity index in data set [2] came out at 8. The compound further showed a pIC25 in data set [3] of 7.2.

Take `CCO/C(O)=C1\C(COCCn2ccnc2C)=NC(C)=C(C(=O)OC)C1c1ccccc1Cl` (stereo not given): in data set [1], the half-inhibitory concentration (IC50) is 2.51 nM. For the same compound, in data set [2], the Selectivity index is 6. The pIC25 in data set [3] is listed as 7.8.

In turn, `CCO/C(O)=C1\C(COCCN2CC(=O)N(C)C2=O)=NC(C)=C(C(=O)OC)C1c1ccccc1Cl` (stereo not given) showed an IC50 in data set [1] of 25.1 nM. Also, in data set [2], the Selectivity index was determined as 16. The compound further had a pIC25 in data set [3] of 6.4.

On to `CCO/C(O)=C1\C(COCCN2CC(=O)N=C2N)=NC(C)=C(C(=O)OC)C1c1cccc(Cl)c1Cl` (stereo not given), for which, in data set [4], the Decrease was determined as 60%. For the same compound, the half-life in data set [5] is > 180 min.

For `CCO/C(O)=C1\C(COCCn2cc(N)n(C)c2=O)=NC(C)=C(C(=O)OC)C1c1ccccc1Cl` (stereo not given), in data set [1], the IC50 is 25.1 nM. The Selectivity index in data set [2] came out at 25. In data set [3], the pIC25 is recorded as 6.2.

As to `CCO/C(O)=C1\C(COCCn2c(N)cnc2O)=NC(C)=C(C(=O)OC)C1c1ccccc1Cl` (stereo not given), it took 158 nM to reach half-maximal inhibition in data set [1] (IC50). The Selectivity index in data set [2] is recorded as 6. The compound further displayed a pIC25 in data set [3] of 6.

`CCO/C(O)=C1\C(COCCN2C(=O)CNC2=O)=NC(C)=C(C(=O)OC)C1c1ccccc1Cl` (stereo not given): in data set [1], it took 31.6 nM to reach half-maximal inhibition (IC50). In data set [2], the Selectivity index came out at 5. In addition, the pIC25 in data set [3] is 6.8.

`CCO/C(O)=C1\C(COCCn2cc(N)nc2O)=NC(C)=C(C(=O)OC)C1c1ccccc1Cl` (stereo not given): in data set [1], the half-maximal inhibitory concentration (IC50) is 31.6 nM. For the same compound, the Selectivity index in data set [2] is >32. Also, the pIC25 in data set [3] is listed as <6.

`CCO/C(O)=C1\C(COCCn2c(C)nc(C)c2C)=NC(C)=C(C(=O)OC)C1c1ccccc1Cl` (stereo not given) had a concentration for half-maximal inhibition (IC50) in data set [1] of 5.01 nM. Besides, the Selectivity index in data set [2] amounted to 6. For the same compound, in data set [3], the pIC25 is on record as 7.5.

`CCO/C(O)=C1\C(COCCN2CC(=O)NC2=O)=NC(C)=C(C(=O)OC)C1c1ccccc1Cl` (stereo not given) gave an IC50 in data set [1] of 20 nM. For the same compound, the Selectivity index in data set [2] is 25. The compound further had a pIC25 in data set [3] of 6.3.

For `CCO/C(O)=C1\C(COCCN2CC(=O)NC2=O)=NC(C)=C(C(=O)OC)C1c1cccc(Cl)c1Cl` (stereo not given), the IC50 in data set [1] is 3.16 nM. In data set [2], the Selectivity index came out at 25. In data set [4], this compound registered a Decrease of 65%. The half-life in data set [5] stood at 30 min. Also, the pIC25 in data set [3] was 7.1.

Consider `COC(=O)C1=C(C)NC(C)=C(C(=O)OC)C1c1ccccc1[N+](=O)[O-]` [NIFEDIPINE], for which the Selectivity index in data set [2] is given as 8. For the same compound, the Decrease in data set [4] is recorded as 77%. The compound further yielded a half-life in data set [5] of 36 min. This compound also displayed a pIC25 in data set [3] of 7.5.
